Data reported in ChEMBL document CHEMBL1126599, “Specific sequestering agents for the actinides. 21. Synthesis and initial biological testing of octadentate mixed catecholate-hydroxypyridinonate ligands” (J Med Chem, 1993).

Legend:
[1] = organism: Mus musculus; experiment: Percent of injected 238-Plutonium(IV) in mice soft tissue at 24 h; type: ADME, organism-based; settings: in vivo
Summary of the method: (§1)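 Mice received plutonium(IV)-238 citrate iv. At 1 h, normally fed mice got ligand at 30 μmol kg-1 in 0.14 M NaCl by ip injection, then water only. Each five-mouse group was housed in one metabolic cage to collect urine and feces. Mice were killed at 24 h. Pu was expressed as % of injected dose, normalized to 100% recovery. Kidneys and excreta were pooled per group. Saline-injected controls were killed at 24 h.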

[2] = organism: Mus musculus; experiment: Percent of injected 238-Plutonium(IV) in mice kidneys at 24 h; type: ADME, organism-based, Kidney; settings: in vivo; summary of the method: as §1
[3] = Removal of 238-Plutonium(IV) in urine after 0-4 h; type: ADME, tissue-based; summary of the method: as §1
[4] = organism: Mus musculus; experiment: Percent of injected 238-Plutonium(IV) in mice skeleton at 24 h; type: ADME, organism-based; settings: in vivo; summary of the method: as §1
[5] = Removal of 238-Plutonium(IV) in feces at 24 h; type: ADME; summary of the method: as §1
[6] = organism: Mus musculus; experiment: Percent of injected 238-Plutonium(IV) in mice liver at 24 h; type: ADME, organism-based; settings: in vivo; summary of the method: as §1
[7] = Removal of 238-Plutonium(IV) in urine after 4-24 h; type: ADME, tissue-based; summary of the method: as §1
[8] = organism: Mus musculus; experiment: Percent of injected 238-Plutonium(IV) in mice whole body at 24 h; type: ADME, organism-based; settings: in vivo; summary of the method: as §1
[9] = Removal of 238-Plutonium(IV) in gastrointestinal (GI) contents at 24 h; type: ADME; summary of the method: as §1
[10] = Removal of 238-Plutonium(IV) in urine after 0-24 h; type: ADME, tissue-based; summary of the method: as §1
[11] = test system: Mus musculus; experiment: Percent of injected 238-Plutonium(IV) in mice liver at 24 hr (orally administered); type: ADME, organism-based; settings: in vivo, po
Summary of the method: (§2)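 Mice were fasted 18 h and given plutonium(IV)-238 citrate iv. At 3 min, ligand at 30 μmol kg-1 in 0.14 M NaCl was given by gastric intubation, with a little food at 4 h. Urine (0–4 h, 4–24 h) and feces were collected per five-mouse group in a metabolic cage. Mice were killed at 24 h. Tissue and GI Pu was expressed as % injected dose, normalized to 100% recovery. Kidneys and excreta were pooled per group. Fasted controls were included.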

[12] = test system: Mus musculus; experiment: Percent of injected 238-Plutonium(IV) in mice skeleton at 24 hr (orally administered); type: ADME, organism-based; settings: in vivo, po; summary of the method: as §2
[13] = test system: Mus musculus; experiment: Percent of injected 238-Plutonium(IV) in mice whole body at 24 hr (orally administered); type: ADME, organism-based; settings: in vivo, po; summary of the method: as §2
[14] = test system: Mus musculus; experiment: Percent of injected 238-Plutonium(IV) in mice kidneys at 24 hr (orally administered); type: ADME, organism-based, Kidney; settings: in vivo, po; summary of the method: as §2
[15] = Removal of 238-Plutonium(IV) in urine after 0-24 hr (orally administered); type: ADME, tissue-based; settings: po; in the assay text read “4-24 hr” for “0-24 hr”; summary of the method: as §2
[16] = Removal of 238-Plutonium(IV) in urine after 0-4 hr (orally administered); type: ADME, tissue-based; settings: po; summary of the method: as §2
[17] = test system: Mus musculus; experiment: Percent of injected 238-Plutonium(IV) in mice soft tissue at 24 hr (orally administered); type: ADME, organism-based; settings: in vivo, po; summary of the method: as §2
[18] = Removal of 238-Plutonium(IV) in feces at 24 hr (orally administered); type: ADME; settings: po; summary of the method: as §2
[19] = Removal of 238-Plutonium(IV) in gastrointestinal (GI) contents at 24 hr (orally administered); type: ADME; settings: po; summary of the method: as §2
[20] = Removal of 238-Plutonium(IV) in urine after 4-24 hr (orally administered); type: ADME, tissue-based; settings: po; summary of the method: as §2
[21] = test system: Mus musculus; experiment: Percent of injected 238-Plutonium(IV) in mice kidney at 24 hr (orally administered); type: ADME, organism-based; settings: in vivo, po; summary of the method: as §2
[22] = Removal of 238-Plutonium(IV) in urine at 4-24 hr (orally administered); type: ADME, tissue-based; settings: po; summary of the method: as §2
[23] = Removal of 238-Plutonium(IV) in urine at 0-4 hr (orally administered); type: ADME, tissue-based; settings: po; summary of the method: as §2
[24] = Removal of 238-Plutonium(IV) in urine 4-24 hr (orally administered); type: ADME; settings: po; summary of the method: as §2
[25] = Removal of 238-Plutonium(IV) in urine 0-4 h (orally administered); type: ADME; settings: po; summary of the method: as §2

Which ID [1] does the source give for `O=C(NCCCN(CCCCN(CCCNC(=O)c1cc(S(=O)(=O)O)cc(O)c1O)C(=O)c1cc(S(=O)(=O)O)cc(O)c1O)C(=O)c1cc(S(=O)(=O)O)cc(O)c1O)c1cc(S(=O)(=O)O)cc(O)c1O` here?
The ID was 2.8%.

What about the ID [2] of the same molecule?
The ID was 0.9%.

What about the ID [3] of the same molecule?
The ID was 58%.

And the ID [4]?
The ID was 6.7%.

And the ID [5]?
The ID was 0.4%.

And the ID [6]?
Its ID is 25%.

What about the ID [7] of the same molecule?
The ID was 4%.

What about the ID [8] of the same molecule?
The ID was 35%.

And the ID [9]?
Its ID is 2.9%.

Which results are given for `O=C(NCCCN(CCCCN(CCCNC(=O)c1cccc(O)c1O)C(=O)c1cccc(O)c1O)C(=O)c1cccc(O)c1O)c1cccc(O)c1O`?
ID [1]: 5.1%; ID [2]: 4.3%; ID [10]: 9.4%; ID [4]: 18%; ID [5]: 28%; ID [6]: 26%; ID [8]: 53%; ID [9]: 8.6%

What does the source list for `O=C(NCCCN(CCCCN(CCCNC(=O)c1cccc(O)c1O)C(=O)c1cccc(=O)n1O)C(=O)c1cccc(O)c1O)c1cccc(O)c1O`?
ID [1]: 4%; ID [2]: 3.1%; ID [11]: 43%; ID [3]: 9.1%; ID [12]: 30%; ID [13]: 82%; ID [4]: 13%; ID [14]: 3%; ID [5]: 43%; ID [6]: 12%; ID [7]: 3.1%; ID [15]: 2.3%; ID [16]: 8.3%; ID [17]: 4.5%; ID [18]: 4.5%; ID [8]: 33%; ID [19]: 1.8%; ID [9]: 12%

Which ID [1] does the source give for `O=C(NCCCN(CCCCN(CCCNC(=O)c1cccc(=O)n1O)C(=O)c1cccc(=O)n1O)C(=O)c1cccc(=O)n1O)c1cccc(=O)n1O` here?
The ID was 1.6%.

And the ID [2]?
Its ID is 0.2%.

And the ID [11]?
The ID was 11%.

And the ID [3]?
The ID was 23%.

And the ID [12]?
Its ID is 12%.

What about the ID [13] of the same molecule?
The ID was 24%.

And the ID [4]?
The ID was 7.5%.

What about the ID [5] of the same molecule?
Its ID is 21%.

And the ID [6]?
The ID was 8.9%.

And the ID [7]?
Its ID is 2%.

And the ID [20]?
The ID was 2.7%.

And the ID [21]?
Its ID is 0.1%.

And the ID [16]?
Its ID is 23%.

And the ID [17]?
Its ID is 1.3%.

And the ID [18]?
Its ID is 50%.

And the ID [8]?
The ID was 18%.

What about the ID [19] of the same molecule?
The ID was 1.4%.

And the ID [9]?
The ID was 36%.

Which ID [1] does the source give for `O=C(O)c1ccc(C(=O)NCCCN(CCCCN(CCCNC(=O)c2ccc(C(=O)O)c(O)c2O)C(=O)c2ccc(C(=O)O)c(O)c2O)C(=O)c2ccc(C(=O)O)c(O)c2O)c(O)c1O` here?
The ID was 4.8%.

And the ID [2]?
Its ID is 2.6%.

And the ID [11]?
Its ID is 19%.

And the ID [3]?
Its ID is 44%.

And the ID [12]?
Its ID is 32%.

And the ID [13]?
The ID was 56%.

And the ID [4]?
The ID was 11%.

And the ID [14]?
The ID was 1.5%.

What about the ID [22] of the same molecule?
The ID was 9.5%.

What about the ID [5] of the same molecule?
Its ID is 4.8%.

And the ID [6]?
Its ID is 11%.

And the ID [7]?
Its ID is 4.6%.

What about the ID [17] of the same molecule?
The ID was 3.9%.

What about the ID [18] of the same molecule?
The ID was 3.3%.

What about the ID [8] of the same molecule?
Its ID is 29%.

What about the ID [23] of the same molecule?
The ID was 30%.

And the ID [19]?
Its ID is 1%.

What about the ID [9] of the same molecule?
Its ID is 12%.

Which ID [1] does the source give for `O=C(NCCCN(CCCCN(CCCNC(=O)c1cccc(O)c1O)C(=O)c1cccc(=O)n1O)C(=O)c1cccc(=O)n1O)c1cccc(O)c1O` here?
Its ID is 2.4%.

And the ID [2]?
Its ID is 2%.

What about the ID [11] of the same molecule?
The ID was 35%.

And the ID [3]?
Its ID is 7.9%.

And the ID [12]?
The ID was 26%.

What about the ID [13] of the same molecule?
The ID was 68%.

And the ID [4]?
The ID was 12%.

What about the ID [14] of the same molecule?
Its ID is 3.3%.

What about the ID [24] of the same molecule?
Its ID is 4%.

What about the ID [5] of the same molecule?
The ID was 31%.

And the ID [6]?
Its ID is 21%.

And the ID [7]?
The ID was 4.1%.

And the ID [17]?
Its ID is 4.7%.

And the ID [18]?
Its ID is 13%.

What about the ID [8] of the same molecule?
The ID was 37%.

And the ID [25]?
Its ID is 12%.

And the ID [19]?
Its ID is 1.9%.

What about the ID [9] of the same molecule?
The ID was 20%.
